Experimental findings from ChEMBL document CHEMBL1833970, “One-pot syntheses of pseudopteroxazoles from pseudopterosins: a rapid route to non-natural congeners with improved antimicrobial activity” (J Nat Prod, 2011) are described below.

Test [1] deals with Mycolicibacterium diernhoferi. Description: Antimicrobial activity against Mycobacterium diernhoferi ATCC 19340 after 5 days by microbroth dilution antibiotic susceptibility assay. It is filed as functional. Particulars: ATCC 19340, 120 h. In a few lines: (§1)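 Microbroth dilution per CLSI M24-A for fast-growing mycobacteria. Compounds prepared in sterile 20% DMSO and serially diluted to eight concentrations, triplicate on separate plates. Uninoculated and untreated (media + 20% DMSO) controls plus a control antibiotic column. Incubated 5 days at 30 °C; growth relative to untreated wells scored visually to give MIC.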

Test [2] concerns Mycolicibacterium smegmatis. Description: Antimicrobial activity against Mycobacterium smegmatis ATCC 12051 after 5 days by microbroth dilution antibiotic susceptibility assay. The format is functional. To be noted: ATCC 12051, 120 h. In a few lines: as §1
A further test has as its system Pseudomonas aeruginosa. Description: Antimicrobial activity against Pseudomonas aeruginosa ATCC 14210 after 22 hrs by microbroth dilution antibiotic susceptibility assay. The format is functional, organism-based. The method, boiled down:
(§2)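 Microbroth dilution per CLSI M7-A6. Compounds in sterile 20% DMSO, serially diluted to eight concentrations, tested in triplicate with uninoculated and untreated controls. Control antibiotic was gentamycin for P. aeruginosa, ciprofloxacin for P. vulgaris and nystatin for C. albicans. OD600 read at time zero and after 22 h at 37 °C. Survival relative to vehicle calculated after baseline subtraction; IC50 derived.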

The test system of another test is Staphylococcus aureus. In words: Antimicrobial activity against methicillin-resistant Staphylococcus aureus ATCC 33591 after 22 hrs by microbroth dilution antibiotic susceptibility assay. Particulars: ATCC 33591, 22 h. The format is functional, organism-based. The method, boiled down:
(§3)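 CLSI M7-A6 broth microdilution, run in triplicate. Compounds were made up in sterile 20% DMSO and serially diluted to eight concentrations. Plates carried uninoculated and untreated controls (media + 20% DMSO) plus a control antibiotic column. OD600 was read at time zero and after 22 h at 37 °C. Time-zero readings were subtracted, survival was calculated relative to vehicle wells, and IC50 was derived.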
(In general: Broth dilution looks for growth in wells or tubes with falling amounts of substance.)

The next test deals with Candida albicans. Description: Antimicrobial activity against Candida albicans ATCC 14035 after 22 hrs by microbroth dilution antibiotic susceptibility assay. The format is functional, organism-based. In a few lines: as §2
The subject of the next test is Enterococcus faecium. In words: Antimicrobial activity against vancomycin-resistant Enterococcus faecium Ef 379 after 22 hrs by microbroth dilution antibiotic susceptibility assay. It is filed as functional, organism-based. Particulars: Ef 379, 22 h. The method, boiled down: as §3
For another test, the system named is Proteus vulgaris. Description: Antimicrobial activity against Proteus vulgaris ATCC 12454 after 22 hrs by microbroth dilution antibiotic susceptibility assay. The format is functional, organism-based. In a few lines: as §2

Converted amounts (≈) assume the structure as drawn. The source made the active and inactive calls. The calls are words filed in the database; no cut-off is given here.

A word on the MIC: it is the lowest concentration found to suppress growth. A lower MIC goes with inhibition by little substance. What is called IC50 is the concentration needed to halve the response being measured.

For the molecule `COC(=O)CCc1nc2c(C)c3c4c(c2o1)[C@@H](C)CC[C@@H]4[C@@H](C)C[C@H]3C=C(C)C`, the MIC in test [1] and in test [2] was over 128 µg/mL each time. Moreover, the outcome in the test with Pseudomonas aeruginosa and in the test on Candida albicans was inactive. The IC50 in the test with Staphylococcus aureus and in the test with Enterococcus faecium was over 128 µg/mL throughout.
With `CC[C@H](C)c1nc2c(C)c3c4c(c2o1)[C@@H](C)CC[C@@H]4[C@@H](C)C[C@H]3C=C(C)C`, the MIC in test [1] and in test [2] was over 64 µg/mL in each case. Moreover, the outcome with Pseudomonas aeruginosa and with Candida albicans was inactive. The IC50 in the test on Staphylococcus aureus and in the test on Enterococcus faecium was over 128 µg/mL throughout.
Regarding `CC(C)=C[C@@H]1C[C@H](C)[C@H]2CC[C@H](C)c3c2c1c(C)c1nc([C@@H](C)O)oc31`, the MIC in test [1] came to 8 µg/mL (≈ 22.6 µM); in test [2] it was 16 µg/mL (≈ 45.3 µM). The result in the test on Pseudomonas aeruginosa and in the test on Candida albicans was inactive. Besides, the IC50 in the test with Staphylococcus aureus and with Enterococcus faecium was over 128 µg/mL each time.
In the case of `CC(C)=C[C@@H]1C[C@H](C)[C@H]2CC[C@H](C)c3c2c1c(C)c1nc(Cc2ccccc2)oc31`, the MIC in test [1] was 4 µg/mL (≈ 10 µM); in test [2], over 64 µg/mL. The outcome with Pseudomonas aeruginosa and in the test with Candida albicans was inactive. The IC50 in the test on Staphylococcus aureus and in the test with Enterococcus faecium was over 128 µg/mL each time.
As for `CC(C)=C[C@@H]1C[C@H](C)[C@H]2CC[C@H](C)c3c2c1c(C)c1nc(-c2ccc(F)cc2)oc31`, the MIC in test [1] and in test [2] was over 64 µg/mL in each case. Further, the result in the test on Pseudomonas aeruginosa and with Candida albicans was inactive.
Take `CN[C@H](CC(C)C)C(=O)N[C@H]1C(=O)N[C@@H](CC(N)=O)C(=O)N[C@H]2C(=O)N[C@H]3C(=O)N[C@H](C(=O)N[C@H](C(=O)O)c4cc(O)cc(O)c4-c4cc3ccc4O)[C@H](O)c3ccc(c(Cl)c3)Oc3cc2cc(c3O[C@@H]2O[C@H](CO)[C@@H](O)[C@H](O)[C@H]2O[C@H]2C[C@](C)(N)[C@H](O)[C@H](C)O2)Oc2ccc(cc2Cl)[C@H]1O` [VANCOMYCIN]: the IC50 with Staphylococcus aureus stood at 12.2 µg/mL (≈ 8.45 µM).
Consider `CC(C)=C[C@@H]1C[C@H](C)[C@H]2CC[C@H](C)c3c2c1c(C)c1nc(CCC(=O)O)oc31`, for which the MIC in test [1] was determined as 4 µg/mL (≈ 10.5 µM); in test [2], 8 µg/mL (≈ 21 µM). For the same molecule, the result with Pseudomonas aeruginosa and with Candida albicans was inactive. Besides, the IC50 in the test on Staphylococcus aureus and in the test with Enterococcus faecium was 12 µg/mL (≈ 31.5 µM) each time.
Take `CC(C)=C[C@@H]1C[C@H](C)[C@H]2CC[C@H](C)c3c2c1c(C)c1nc(CC(N)=O)oc31`: the values for the MIC in test [1] and in test [2] were 2 µg/mL (≈ 5.46 µM) and 4 µg/mL (≈ 10.9 µM), respectively. The result in the test with Proteus vulgaris, in the test on Pseudomonas aeruginosa and in the test with Candida albicans was inactive. For the same molecule, the IC50 was determined as 3 µg/mL (≈ 8.19 µM) with Staphylococcus aureus and 4 µg/mL (≈ 10.9 µM) in the test with Enterococcus faecium.
For the molecule `CC(C)=C[C@@H]1C[C@H](C)[C@H]2CC[C@H](C)c3c2c1c(C)c1ocnc31` [ISOPSEUDOPTEROXAZOLE], the minimal inhibitory concentration (MIC) in test [1] and in test [2] was 8 µg/mL (≈ 25.9 µM) throughout. The result in the test on Pseudomonas aeruginosa and in the test on Candida albicans was inactive. The results for the IC50 in the test on Staphylococcus aureus and in the test with Enterococcus faecium were over 128 µg/mL and 13 µg/mL (≈ 42 µM), respectively.
For `CCCCCc1nc2c(C)c3c4c(c2o1)[C@@H](C)CC[C@@H]4[C@@H](C)C[C@H]3C=C(C)C` [HOMOPSEUDOPTEROXAZOLE], the MIC in test [1] and in test [2] was over 64 µg/mL throughout. The result in the test on Pseudomonas aeruginosa and in the test with Candida albicans was inactive. Moreover, the IC50 in the test with Staphylococcus aureus and in the test on Enterococcus faecium was over 128 µg/mL each time.
For `CC(C)=C[C@@H]1C[C@H](C)[C@H]2CC[C@H](C)c3c2c1c(C)c1nc(CCC(N)=O)oc31`, the MIC in test [1] and in test [2] was 4 µg/mL (≈ 10.5 µM) each time. In addition, the outcome with Pseudomonas aeruginosa and with Candida albicans was inactive. Besides, the IC50 in the test with Staphylococcus aureus and in the test on Enterococcus faecium was 7 µg/mL (≈ 18.4 µM) each time.
Turning to `NNC(=O)c1ccncc1` [ISONIAZID], the MIC in test [1] is 0.25 µg/mL (≈ 1.82 µM); in test [2], 1 µg/mL (≈ 7.29 µM).
`CC(C)=C[C@@H]1C[C@H](C)[C@H]2CC[C@H](C)c3c2c1c(C)c1nc(C)oc31`: the values for the MIC in test [1] and in test [2] were 4 µg/mL (≈ 12.4 µM) and 8 µg/mL (≈ 24.7 µM), respectively. For the same molecule, the result in the test with Pseudomonas aeruginosa and with Candida albicans was inactive. Moreover, the IC50 in the test on Staphylococcus aureus was over 128 µg/mL; in the test on Enterococcus faecium it was 2.5 µg/mL (≈ 7.73 µM).
As to `CC(C)=C[C@@H]1C[C@H](C)[C@H]2CC[C@H](C)c3c2c1c(C)c1ncoc31` [PSEUDOPTEROXAZOLE], the MIC in test [1] worked out at 4 µg/mL (≈ 12.9 µM); in test [2], 2 µg/mL (≈ 6.46 µM). Moreover, the outcome with Proteus vulgaris, with Pseudomonas aeruginosa and with Candida albicans was inactive. The IC50 is over 128 µg/mL in the test with Staphylococcus aureus and 13 µg/mL (≈ 42 µM) with Enterococcus faecium.
Turning to `CSCCc1nc2c(C)c3c4c(c2o1)[C@@H](C)CC[C@@H]4[C@@H](C)C[C@H]3C=C(C)C`, the MIC in test [1] and in test [2] was 16 µg/mL (≈ 41.7 µM) each time. For the same molecule, the result with Pseudomonas aeruginosa and with Candida albicans was inactive. The IC50 in the test on Staphylococcus aureus and in the test with Enterococcus faecium was over 128 µg/mL each time.
Take `CO[C@H]1/C=C/O[C@@]2(C)Oc3c(C)c(O)c4c(O)c(c(/C=N/N5CCN(C)CC5)c(O)c4c3C2=O)NC(=O)/C(C)=C\C=C\[C@H](C)[C@H](O)[C@@H](C)[C@@H](O)[C@@H](C)[C@H](OC(C)=O)[C@@H]1C` [RIFAMPIN]: the MIC in test [1] and in test [2] was 4 µg/mL (≈ 4.86 µM) in each case. The same molecule returned an IC50 with Enterococcus faecium of 8.75 µg/mL (≈ 10.6 µM).
Consider `COc1ccccc1-c1nc2c(C)c3c4c(c2o1)[C@@H](C)CC[C@@H]4[C@@H](C)C[C@H]3C=C(C)C`, for which the MIC in test [1] and in test [2] was over 64 µg/mL in each case. For the same molecule, the result with Pseudomonas aeruginosa and with Candida albicans was inactive. Besides, the IC50 in the test on Staphylococcus aureus and with Enterococcus faecium was over 128 µg/mL in each case.
